Screening data as filed in PubChem BioAssay.
Sampled rows, rich in hits. Any-hit rate of the full collection: about 3.3%.
STAT3 activator: increases IL-6 driven STAT3 reporter signal; U3A cells, IL-6 STAT3-luciferase reporter, luminescence; 100% = signal with IL-6 EC80 alone; activation (% of control), % at 5.6 µM; actives 0.91% (n = 190,000);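 active = activation above the screen-wide mean of compound activation plus 3 SD, cut at about 130% in these data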
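Material: STAT3-luciferase reporter U3A cells. Controls: IL-6-treated wells, 100% activation. Read-out: % activation versus median of IL-6-stimulated wells. Probe or stimulus: IL-6 stimulus at 33 ng/mL final. Timing: compound 1 h, then IL-6 6 h at 37 °C. Signal: reporter luminescence signal.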
FXN GAA850 act: increases GAA850 frataxin promoter reporter activity | HEK293 lucGAA850 FXN promoter luciferase reporter, 24 h; percent of 10 µM SAHA response | activation, % at 6 µM | actives 0.56% (n = 360,000);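 active = activation above the average of all compounds screened plus 3 SD, cutoff fixed separately per campaign, cut at about 7.5% in these data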
AHR act: activators of human aryl hydrocarbon receptor. AHR-responsive luciferase reporter cells, luminescence. activation, % at 5 µM. actives 2.5% (n = 320,000). AID 2796; in the data active = activation above about 47%
ABCB6 inh MLPCN: human ABCB6 transporter inhibition | fluorescence ratio to DMSO, % at 10 µM | actives 0.19% (n = 360,000) | K562-ABCB6 porphyrin accumulation, flow cytometry, 1 h; active compounds read low | Q9NP58;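 active = fluorescence ratio to DMSO below 75%, the collection mean minus 3 SD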;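 also: signal is porphyrin accumulated inside mitochondria; lower ratio means ABCB6 inhibition with less porphyrin fluorescence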
Target sequence (Q9NP58 whole entry, looked up): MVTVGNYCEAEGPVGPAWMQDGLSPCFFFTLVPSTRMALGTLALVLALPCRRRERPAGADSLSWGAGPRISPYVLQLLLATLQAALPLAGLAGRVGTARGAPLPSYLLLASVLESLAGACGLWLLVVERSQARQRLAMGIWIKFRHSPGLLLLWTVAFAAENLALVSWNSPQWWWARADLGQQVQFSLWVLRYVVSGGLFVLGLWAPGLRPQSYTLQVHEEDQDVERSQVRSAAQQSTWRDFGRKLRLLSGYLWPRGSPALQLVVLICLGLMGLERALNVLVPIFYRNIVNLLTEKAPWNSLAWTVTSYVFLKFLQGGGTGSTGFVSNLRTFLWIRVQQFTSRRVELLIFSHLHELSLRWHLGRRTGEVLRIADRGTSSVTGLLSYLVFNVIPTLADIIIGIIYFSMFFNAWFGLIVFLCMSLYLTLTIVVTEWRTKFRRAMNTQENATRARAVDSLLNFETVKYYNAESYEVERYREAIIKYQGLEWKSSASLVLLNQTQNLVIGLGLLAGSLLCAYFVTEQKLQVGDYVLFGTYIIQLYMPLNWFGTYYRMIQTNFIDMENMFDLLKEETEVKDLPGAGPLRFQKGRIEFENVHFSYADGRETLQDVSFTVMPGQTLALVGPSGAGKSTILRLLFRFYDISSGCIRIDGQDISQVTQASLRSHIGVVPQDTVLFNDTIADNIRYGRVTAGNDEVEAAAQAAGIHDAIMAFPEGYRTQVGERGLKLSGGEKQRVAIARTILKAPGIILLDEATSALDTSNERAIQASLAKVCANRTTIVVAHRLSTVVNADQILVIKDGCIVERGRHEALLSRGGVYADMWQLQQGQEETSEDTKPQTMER
Of the large screens only hits and unclear results are named; the others gave an inactive call.

COC(=O)c1ccccc1NC(=O)Nc1ccc2c(c1)OCO2	none
Oc1ccccc1NCC(O)Cn1ccc2ccccc21 (stereo not drawn)	STAT3 activator 135
Oc1ccc(-c2csc(Nc3cccc4ccccc34)n2)cc1O	AHR act 52.0 (no result: STAT3 activator)
COc1ccc(Cl)cc1S(=O)(=O)Oc1ccc(NC(C)=O)cc1	none
CCCc1nnc2n1N=C(c1ccc([N+](=O)[O-])cc1)CS2	none (no result: STAT3 activator)
Brc1ccc2[nH]c3c(c2c1)CCC3	none (no result: STAT3 activator)
Cc1cccn2c(=O)c(C=NCc3ccco3)c(Nc3ccc(SC(F)F)cc3)nc12	AHR act 49
O=C(Nc1nc2ccccc2s1)c1cc2c(s1)-c1ccccc1OC2	none
Cc1cc2nc(C3CCN(Cc4nnnn4Cc4ccccc4)CC3)[nH]c2cc1C	AHR act 54.3
CCOc1ccccc1-c1nc(-c2ccncc2)no1	AHR act 48
COCCNc1nc(C)cc(-c2cc(C(=O)NCc3ccccc3)on2)n1	none (no result: STAT3 activator)
COc1ccccc1NC(=O)c1sc(Cl)nc1C	AHR act 70.2 (no result: STAT3 activator)
O=C(NNc1c2ccccc2nc2ccccc12)c1ccc(O)cc1	none
O=C(O)CCNc1cc(N2CCN(C(=O)c3ccco3)CC2)c2noc3c2c1C(=O)c1ccccc1-3	AHR act 56.9 (no result: STAT3 activator)
CCOC(=O)c1c(C)n(C)c2cc(-c3cccc(C(F)(F)F)c3)c(O)cc12	AHR act 49.3
Cc1cc(Cl)c2ccc(Cl)cc2n1	none (no result: STAT3 activator)
COCC(C)NC(=O)NC(=O)c1ccc(Cl)cc1 (stereo not drawn)	none
COC(=O)Cn1nnnc1-c1nc2cc(C)c(C)cc2[nH]c1=O	none (no result: STAT3 activator, FXN GAA850 act, AHR act)
COc1ccccc1C(=O)Nc1ccc(C)cc1C(=O)c1ccccc1	AHR act 51.6
Nc1nnc(SCC(=O)c2ccc3ccccc3c2)s1	AHR act 48.1 (no result: FXN GAA850 act)
COc1cc(NC(=O)c2ccc(Cl)cc2)c(Cl)cc1NC(=O)c1cccnc1	AHR act 53.3 (no result: STAT3 activator)
O=C(Nc1nc2ccc(F)cc2s1)C1=COCCO1	AHR act 48.0 (no result: STAT3 activator)
COc1ccc(OCCCC(=O)NC(C)c2ccccc2)cc1 (stereo not drawn)	none
CCCOc1ccc(/C=N/Nc2ccccn2)cc1OC	none
Cc1cc(C)c(-c2cc(NC(=O)CSc3n[nH]c(N)n3)n(-c3ccccc3)n2)cc1C	AHR act 56
O=C(Nc1ccccc1-c1nc2ccccc2s1)C1=COCCO1	AHR act 93.1
CSc1nc(C)c2cc(C)oc2n1	none
CC(=O)Nc1cccc(-c2cn3ccccc3n2)c1	AHR act 61
CN(C)S(=O)(=O)c1cc(C(=O)NCC2CCCO2)c(Cl)cc1Cl (stereo not drawn)	none
COc1cc(C2c3sc(=O)[nH]c3SC3C(=O)N(c4ccc(Br)cc4)C(=O)C32)ccc1O (stereo not drawn)	none (no result: STAT3 activator)
COc1ccc2c(c1)cc1n2CCN=C1N	none
Cc1cc(Br)ccc1OCCn1ccnc1	none
COc1ccc(OC)c(NC(=O)C2(C)CCN2Cc2ccc(SC)cc2)c1 (stereo not drawn)	none (no result: STAT3 activator, AHR act)
O=C(NNC(=O)c1cccc2ccccc12)c1ccccc1O	none (no result: STAT3 activator)
CC(=O)NC1CC(C)(C)N(OC(C)=O)C(C)(C)C1	none (no result: AHR act)
Cc1ccc(NC(=O)c2ccc3nc[nH]c3c2)cc1C	AHR act 64
Cc1nnc(-c2cnn(C)c2N)n1Cc1cccc(Cl)c1	AHR act 54
NS(=O)(=O)c1ccc(NNC(=O)c2ccccc2C(=O)O)cc1	AHR act 48.5 (no result: STAT3 activator)
CCNc1nc(Cl)nc(-c2cn(-c3ccccc3)c3ccccc23)n1	AHR act 62 (no result: STAT3 activator)
C[C@@H]1CN([C@H](C)CO)S(=O)(=O)c2ccc(Br)cc2O[C@@H]1CN(C)Cc1ccc(C(=O)O)cc1	none (no result: STAT3 activator, AHR act)
CC1=NN(C(N)=S)C(=O)C1N=Nc1ccc(C)c(Br)c1 (stereo not drawn)	AHR act 58 (no result: STAT3 activator)
Cc1ccc(S(=O)(=O)N(C)c2ccc(OC(=O)c3cc(=O)[nH]c4ccccc34)cc2)cc1	none (no result: STAT3 activator)
O=C(Nc1ccc(Cl)cc1)c1csc(-c2ccccc2)n1	AHR act 96.8
CCOC(=O)c1c(-c2ccc(C)o2)csc1NC(=S)NC(=O)N(C)C	AHR act 57.4
O=C(N/N=C/c1ccccn1)c1cc(-c2ccc(Cl)cc2)nc2ccccc12	AHR act 50
COc1ccccc1C(=O)NC(=O)CSc1nncn1C	none (no result: STAT3 activator)
O=C1CN(c2nc(-c3ccccc3)c3ccccc3n2)c2ccccc2N1	AHR act 61.1
Cc1ccc(S(=O)(=O)NC2c3cccc4cccc(c34)C2Sc2ncccn2)cc1 (stereo not drawn)	none
CCN1CCN(c2cc(N3CCN(C(=O)c4ccco4)CC3)c3c4c(onc24)-c2ccccc2C3=O)CC1	none (no result: STAT3 activator)
N#Cc1ccc(OCC(=O)n2cc(C(=O)c3cc(Cl)cc(Cl)c3O)cn2)cc1	AHR act 70 (no result: STAT3 activator, FXN GAA850 act, ABCB6 inh MLPCN)
O=C(CCC(=O)N1CCOc2ccccc21)Nc1ccccc1Cl	none (no result: STAT3 activator)
COc1ccc(CN(Cc2cccn2C)C(=O)c2cc3cc(OC)ccc3[nH]2)cc1	none (no result: STAT3 activator)
COc1cccc2c1C(=O)c1c(O)c3c(c(O)c1C2=O)C[C@@](O)(C(=O)CO)C[C@@H]3O[C@H]1C[C@H](N)[C@H](O)[C@H](C)O1	STAT3 activator 142
O=C(NNc1c2ccccc2nc2ccccc12)c1ccccc1Cl	AHR act 58 (no result: STAT3 activator)
O=C(CN1CCN(c2ccccc2O)CC1)NC(=O)NCc1ccco1	none
CN(C)S(=O)(=O)N1CCN(c2ccc([N+](=O)[O-])c(N3CCOCC3)c2)CC1	STAT3 activator 135.7
Cc1ccccc1-c1nc(NCCN(C)C)nc2ccsc12	none (no result: STAT3 activator, AHR act)
CNC(=O)COc1ncnc2scc(-c3ccc(F)cc3)c12	none
CN(C)c1cc(-c2ccc(Cl)cc2)oc(=O)c1Cl	AHR act 56 (no result: STAT3 activator)
CC(C)(C)c1ccc(S(=O)(=O)/N=C2\C=C(NS(=O)(=O)c3ccccc3)C(=O)c3ccccc32)cc1	AHR act 54 (no result: STAT3 activator)
O=C(COC(=O)c1ccc2ccccc2c1O)Nc1ccccc1	none (no result: STAT3 activator, AHR act)
CN(C)S(=O)(=O)N1CCc2ccc(NC(=O)c3ccccc3Cl)cc2C1	none (no result: STAT3 activator)
C/C(=N\NC(=O)C1COc2ccccc2O1)c1ccc(N2CCOCC2)cc1 (stereo not drawn)	none
CC1(C(=O)NCc2ccco2)Cc2c(-c3ccc(C(N)=O)cc3)ccnc2O1 (stereo not drawn)	none (no result: STAT3 activator, AHR act)
Cn1c(SCC(=O)N2CCCC2)nnc1-c1cnccn1	none
CCCC1NC(=O)c2cc3ccccc3cc2-n2c1nc1cc(Cl)ccc1c2=O (stereo not drawn)	none (no result: STAT3 activator, AHR act)
O=C(O)CCC(=O)Nc1cccc(-c2csc(-c3ccccc3)n2)c1	none
COc1ccc(-c2cc3nc(C)cc(N4CC(C)CC(C)C4)n3n2)cc1 (stereo not drawn)	AHR act 49.5
Cc1ccn2c(NC3CCCC3)c(-c3ccccn3)nc2c1	AHR act 77
CCOC(=O)c1ccc(NC(=S)Nc2ccc(Br)cc2N)cc1	none (no result: STAT3 activator)
O=C(Nc1ccc(Br)cc1)c1csc(-c2ccncc2)n1	AHR act 52.7
O=c1[nH]cnc2c1c(-c1ccccc1)cn2-c1ccc(Br)cc1	none
Cc1cccc(C(O)c2ncc(-c3ccccc3F)[nH]2)c1C (stereo not drawn)	none (no result: STAT3 activator, AHR act)
Cc1c(C(=O)NNC(=O)c2ccccc2O)oc2ccc(Br)cc12	AHR act 50.5 (no result: STAT3 activator)
